These results are taken from ChEMBL document CHEMBL4145465, “Design, synthesis and biological evaluation of novel ring-opened cromakalim analogues with relaxant effects on vascular and respiratory smooth muscles and as stimulators of elastin synthesis” (Eur J Med Chem, 2018).

The source made the active and inactive calls. The calls are words filed in the database; no cut-off is given here.

The subject of data set [1] is Trachea/thoracic aorta. The data set is described as follows: Ratio of EC50 for Wistar rat trachea tonus to EC50 for Wistar rat endothelium-denuded thoracic aorta ring. It is filed as functional. The conditions noted are these: in the assay text read “endothelium-intact” for “endothelium-denuded”. The method in brief:
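Ratio of trachea EC50 to aorta EC50, both measured against 30 mM KCl contraction in female Wistar rat rings, with cumulative compound addition in DMSO and EC50 from non-linear regression.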

The subject of data set [2] is Trachea. The data set is described as follows: Tracheorelaxant activity in Wistar rat trachea tonus assessed as reduction in 30 mM KCl-induced contraction at 100 uM after 15 mins relative to control. It is filed as functional. Particulars: 0.25 h. The method in brief: (§1)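 Trachea rings (3-4 mm) from female Wistar rats were held in a 10 ml organ bath under the same conditions as the aorta and contracted with 30 mM KCl. Compound in DMSO was added cumulatively. EC50 was derived by non-linear regression; Emax is % relaxation at 100 µM.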

The test system of data set [3] is Trachea. The data set is described as follows: Tracheorelaxant activity in Wistar rat trachea tonus assessed as reduction in 30 mM KCl-induced contraction after 15 mins. The format is functional, tissue-based. The conditions noted are these: 0.25 h. A digest of the protocol: as §1
In data set [4] the test system is Thoracic aorta. The data set is described as follows: Vasorelaxing activity in Wistar rat endothelium-intact thoracic aorta ring assessed as reduction in 30 mM KCl-induced contraction after 15 mins. Particulars: 0.25 h.
Data set [5] concerns Thoracic aorta. The data set is described as follows: Vasorelaxing activity in Wistar rat endothelium-intact thoracic aorta ring assessed as reduction in 30 mM KCl-induced contraction at 300 uM after 15 mins relative to DMSO. The conditions noted are these: 0.25 h.
Data set [6] concerns VSMC. The data set is described as follows: Induction of elastin synthesis in rat VSMC at 20 uM after 48 hrs by ELISA. The format is functional, cell-based. A digest of the protocol: (§2)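 Rat aortic VSMCs (collagenase/elastase digestion of intima-media, grown in DMEM 20% FBS on gelatin) serum-starved overnight in 1% FBS-DMEM, seeded 25000 cells/well, then exposed 48 h to compound in DMSO (<1% final); DMSO-only negative control, diazoxide reference. Fixed cells immunostained for elastin with HRP secondary, TMB substrate, absorbance 450 nm; 5-7 wells per concentration.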

Data set [7] has as its system VSMC. The data set is described as follows: Induction of elastin synthesis in rat VSMC at 50 uM after 48 hrs by ELISA relative to control. The format is functional. A digest of the protocol:
as §2
For orientation: An ELISA detects its analyte on a solid surface through an enzyme-linked reagent.

Data set [8] has as its system Thoracic aorta. The data set is described as follows: Vasorelaxing activity in Wistar rat endothelium-denuded thoracic aorta ring assessed as reduction in 30 mM KCl-induced contraction after 15 mins in presence of 1 uM glibenclamide. The format is functional, tissue-based. The conditions noted are these: 0.25 h, in the assay text read “endothelium-intact” for “endothelium-denuded”. A digest of the protocol: (§3)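 Female Wistar rat aortic rings were contracted with 30 mM KCl while continuously bathed in 1 or 10 µM glibenclamide. Compound in DMSO was added cumulatively up to 300 µM, each step held ≥15 min to a plateau. EC50 was derived by non-linear regression and compared with the EC50 obtained without glibenclamide.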

The nature of data set [9]: Ionozation constant, pKa of the compound at pH 3 to 12 at 25 degC by UV/VIS spectrophotometric method. The format is physicochemical.
Data set [10] concerns Thoracic aorta. The data set is described as follows: Vasorelaxing activity in Wistar rat endothelium-denuded thoracic aorta ring assessed as reduction in 30 mM KCl-induced contraction after 15 mins in presence of 10 uM glibenclamide. It is filed as functional, tissue-based. Particulars: 0.25 h, in the assay text read “endothelium-intact” for “endothelium-denuded”. A digest of the protocol: as §3

Data set [11] relates to Thoracic aorta. The data set is described as follows: Vasorelaxing activity in Wistar rat endothelium-denuded thoracic aorta ring assessed as reduction in 80 mM KCl-induced contraction after 15 mins. The conditions noted are these: 0.25 h, in the assay text read “endothelium-intact” for “endothelium-denuded”. The format is functional, tissue-based. The method in brief: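 Female Wistar rat aortic rings were depolarized with an 80 mM KCl solution (NaCl 43.6 mM). Once the plateau was reached, compound in DMSO was added cumulatively up to 300 µM. EC50 was obtained by non-linear regression of concentration-response curves.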

Broadly, the Emax is the maximal effect, on the per cent scale that the assay sets. As a reminder, the EC50 is the concentration needed to bring the measured effect to its halfway point. In the case of `COc1ccc(OC)c(CNC(=O)N(C)S(=O)(=O)c2ccccc2)c1`, in [1], the “Ratio EC50” value came out at 0.9. Moreover, the figures for the Emax in [2] and in data set [5] were 150% and 100%, respectively. Moreover, the concentration for a half-maximal effect (EC50) in data set [3] came out at 18.5 µM; in data set [4], 21.3 µM.
In the case of `CCOc1ccc(Cl)cc1C(C)NC(=O)N(C)S(=O)(=O)c1ccccc1` (configuration not stated), the EC50 in [4] is 10.5 µM. For the same molecule, the outcome in data set [6] was inactive. Besides, the result in data set [7] was Active. The maximal effect (Emax) in data set [5] came to 104%.
As to `COc1ccc(Br)cc1C(C)NC(=O)N(C)S(=O)(=O)c1ccc(C)cc1` (configuration not stated), in [1], the “Ratio EC50” value was 0.7. In addition, the values for the maximal effect (Emax) in [2] and in data set [5] were 143% and 97.7%, respectively. The EC50 in data set [3] was found to be 12.8 µM; in data set [4], 19.1 µM.
Take `CCOc1ccc(F)cc1C(C)NC(=O)N(C)S(=O)(=O)c1ccc(C)cc1` (racemic): in data set [4], the EC50 turned out to be 7.8 µM. In data set [5], the Emax was 104%.
As for `Cc1ccc(OCc2ccccc2)c(C(C)NC(=O)N(C)S(=O)(=O)c2ccc(Cl)cc2)c1` (racemic), the EC50 in data set [4] is 142 µM. Moreover, in data set [5], the Emax stood at 76.9%.
Consider `Cc1ccc(S(=O)(=O)N(C)C(=O)NC(C)c2ccccc2OCc2ccccc2)cc1` (racemic), for which the EC50 in data set [4] came out at 31 µM. Also, the maximal effect (Emax) in data set [5] amounted to 93.2%.
Take `CCOc1ccc(Br)cc1C(C)NC(=O)N(C)S(=O)(=O)c1ccccc1` (racemic): the “Ratio EC50” value in data set [1] is recorded as 0.4. The Emax in [2] is 137%; in [5], 104%. Also, the half-maximal effective concentration (EC50) in [3] was found to be 8.4 µM; in data set [4], 19.8 µM.
As a reminder, the pKa is the pH at which an ionisable group is half protonated. Higher therefore signals a weaker acid or stronger base. Consider `CC(NC(=O)NS(=O)(=O)c1ccc(Cl)cc1)c1cc(Br)ccc1OCc1ccccc1` (racemic), for which the “Ratio EC50” value in [1] amounted to 0.5. Further, the concentration giving a half-maximal response (EC50) in [8] came to 78.4 µM; in data set [3], 30.8 µM; in data set [4], 57.5 µM; in data set [10], 54.6 µM; in data set [11], 61.6 µM. For the same molecule, in data set [9], the pKa was found to be 5.31. Also, the Emax was 161% in [2] and 95.1% in [5]. The outcome in [6] was inactive. Further, the outcome in [7] was Active.
With `COc1ccc(F)cc1C(C)NC(=O)N(C)S(=O)(=O)c1ccc(C)cc1` (racemic), the EC50 in data set [4] was 11.7 µM. The maximal response (Emax) in data set [5] turned out to be 106%.
Turning to `COc1ccc(F)cc1C(C)NC(=O)N(C)S(=O)(=O)c1ccccc1` (racemic), the concentration for a half-maximal effect (EC50) in data set [4] was determined as 10 µM. Further, the Emax in data set [5] came to 109%.
As to `COc1ccc(F)cc1C(C)NC(=O)N(C)S(=O)(=O)c1ccc(Cl)cc1` (racemic), in data set [4], the EC50 is 12.6 µM. In data set [5], the Emax is 101%.
As for `COc1ccc(Br)cc1C(C)NC(=O)N(C)S(=O)(=O)c1ccccc1` (racemic), the “Ratio EC50” value in [1] was found to be 0.5. The figures for the Emax in data set [2] and in [5] were 125% and 98%, respectively. The results for the EC50 in data set [3] and in data set [4] were 8.4 µM and 16.8 µM, respectively.
For `Cc1ccc(S(=O)(=O)N(C)C(=O)NC(C)c2cc(C)ccc2OCc2ccccc2)cc1` (racemic), the EC50 in data set [4] came to 181 µM. Besides, the Emax in data set [5] was 82.9%.
On to `COc1ccc(Br)cc1C(C)NC(=O)N(C)S(=O)(=O)c1ccc(Cl)cc1` (racemic), for which the “Ratio EC50” value in data set [1] is reported as 2. Besides, the Emax in data set [2] amounted to 125%; in [5], 93.6%. Also, the concentration for a half-maximal effect (EC50) in data set [3] stood at 39.3 µM; in data set [4], 19.1 µM.
On to `COc1ccc(Cl)cc1C(C)NC(=O)N(C)S(=O)(=O)c1ccccc1` (racemic), for which the “Ratio EC50” value in data set [1] is 0.2. Moreover, the EC50 in [8] stood at 6.7 µM; in data set [3], 1.7 µM; in [4], 7.2 µM; in data set [10], 8.6 µM; in [11], 5.3 µM. The maximum response (Emax) was 154% in data set [2] and 103% in data set [5]. Besides, the outcome in data set [6] and in data set [7] was Active.
Turning to `CCOc1ccc(F)cc1C(C)NC(=O)N(C)S(=O)(=O)c1ccc(Cl)cc1` (racemic), the EC50 in [4] was 24.5 µM. For the same molecule, the Emax in data set [5] turned out to be 101%.
As to `CC(NC(=O)N(C)S(=O)(=O)c1ccc(Cl)cc1)c1ccccc1OCc1ccccc1` (racemic), the EC50 in data set [4] turned out to be 38.4 µM. Further, in data set [5], the Emax was found to be 91.1%.
As to `Cc1ccc(OCc2ccccc2)c(C(C)NC(=O)NS(=O)(=O)c2ccc(Cl)cc2)c1` (racemic), the “Ratio EC50” value in [1] was 0.5. The concentration for a half-maximal effect (EC50) in data set [8] worked out at 90.5 µM; in data set [3], 30.4 µM; in [4], 65.3 µM; in data set [10] it was 69.3 µM; in [11], 60.9 µM. Also, the values for the maximum response (Emax) in data set [2] and in data set [5] were 172% and 126%, respectively. Moreover, the outcome in data set [6] and in [7] was inactive.
As to `CCOc1ccc(F)cc1C(C)NC(=O)N(C)S(=O)(=O)c1ccccc1` (racemic), the concentration giving a half-maximal response (EC50) in data set [4] was determined as 11.5 µM. Moreover, the Emax in [5] worked out at 106%.
Turning to `CC(NC(=O)N(C)S(=O)(=O)c1ccccc1)c1ccccc1OCc1ccccc1` (racemic), in [4], the 50% effective concentration (EC50) stood at 21.7 µM. The Emax in data set [5] worked out at 92.3%.
As to `CC1(C)Oc2ccc(C#N)cc2[C@H](N2CCCC2=O)[C@H]1O` [(-)-CROMAKALIM], the “Ratio EC50” value in data set [1] worked out at 956.9. The EC50 in data set [8] amounted to 3.4 µM; in [3] it was 124 µM; in data set [4], 0.13 µM; in data set [10], 87.2 µM; in [11] it was 191 µM. For the same molecule, the maximal response (Emax) in data set [2] turned out to be 70.1%.
Take `CC1=Nc2ccc(Cl)cc2S(=O)(=O)N1` [DIAZOXIDE]: the result in data set [6] was inactive. In data set [7], this molecule came in with an Activity of 92%.
Regarding `COc1ccc(CCN(C)CCCC(C#N)(c2ccc(OC)c(OC)c2)C(C)C)cc1OC` (configuration not stated) [VERAPAMIL], the “Ratio EC50” value in [1] was found to be 28.7. Moreover, the 50% effective concentration (EC50) turned out to be 0.07 µM in [8]; 0.89 µM in data set [3]; 0.06 µM in data set [4]; 0.07 µM in data set [10]; 0.05 µM in data set [11].
